What was measured:
[1] = target: T1, 5-hydroxytryptamine receptor 1A (Rattus norvegicus, UniProt P19327); test: pKi value against rat 5-hydroxytryptamine 1A receptor.
T1 sequence (P19327 whole entry): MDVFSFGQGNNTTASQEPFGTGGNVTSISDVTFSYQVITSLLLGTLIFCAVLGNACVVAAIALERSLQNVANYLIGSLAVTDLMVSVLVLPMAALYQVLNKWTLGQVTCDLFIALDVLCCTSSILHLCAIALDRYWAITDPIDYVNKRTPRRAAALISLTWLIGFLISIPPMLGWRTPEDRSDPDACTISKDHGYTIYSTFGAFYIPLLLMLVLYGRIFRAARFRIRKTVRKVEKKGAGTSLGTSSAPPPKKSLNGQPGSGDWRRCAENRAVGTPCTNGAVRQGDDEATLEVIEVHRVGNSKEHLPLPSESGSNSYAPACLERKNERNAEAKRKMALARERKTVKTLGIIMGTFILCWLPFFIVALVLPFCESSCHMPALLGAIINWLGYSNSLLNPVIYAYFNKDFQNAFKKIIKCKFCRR

[2] = Partition coefficient (logP); format: physicochemical; conditions: octanol/water
How it was run: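 Retention factor k converted via calibration with 10 reference compounds (log Pow 2.1–5.7). Values below 2.1 extrapolated; interpolated values carry 95% confidence interval ±0.4.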

[3] = target: T1, 5-hydroxytryptamine receptor 1A; test: Binding affinity was evaluated by determining in vitro displacement of [3H]8-OH-DPAT from the central 5-hydroxytryptamine 1A receptor recognition site in rat frontal cortex homogenate.; format: tissue-based
D(2) dopamine receptor [4] = target: T2, D(2) dopamine receptor (Rattus norvegicus, UniProt P61169); test: In vitro displacement of [3H]spiperone from Dopamine receptor D2 binding site in rat striatum.
T2 sequence (P61169 whole entry): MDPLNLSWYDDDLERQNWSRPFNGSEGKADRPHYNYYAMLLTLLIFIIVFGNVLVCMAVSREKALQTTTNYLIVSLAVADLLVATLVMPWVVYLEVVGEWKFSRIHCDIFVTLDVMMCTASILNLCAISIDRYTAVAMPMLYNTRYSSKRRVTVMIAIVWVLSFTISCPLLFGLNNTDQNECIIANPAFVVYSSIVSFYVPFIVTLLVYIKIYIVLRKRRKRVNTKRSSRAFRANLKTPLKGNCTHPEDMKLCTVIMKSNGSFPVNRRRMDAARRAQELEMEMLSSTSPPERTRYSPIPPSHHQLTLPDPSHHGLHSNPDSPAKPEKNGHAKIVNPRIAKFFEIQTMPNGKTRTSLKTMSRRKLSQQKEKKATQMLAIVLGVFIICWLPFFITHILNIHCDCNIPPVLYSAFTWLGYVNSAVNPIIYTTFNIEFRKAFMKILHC

D(2) dopamine receptor [5] = target: T2, D(2) dopamine receptor; test: pKi value against rat Dopamine receptor D2.
[6] = target: T3, 5-hydroxytryptamine receptor 1A (Homo sapiens, UniProt P08908); test: In vitro potency at human 5-hydroxytryptamine 1A receptor in inhibiting forskolin-stimulated accumulation of intracellular cAMP; format: functional, cell-based
T3 sequence (P08908 whole entry): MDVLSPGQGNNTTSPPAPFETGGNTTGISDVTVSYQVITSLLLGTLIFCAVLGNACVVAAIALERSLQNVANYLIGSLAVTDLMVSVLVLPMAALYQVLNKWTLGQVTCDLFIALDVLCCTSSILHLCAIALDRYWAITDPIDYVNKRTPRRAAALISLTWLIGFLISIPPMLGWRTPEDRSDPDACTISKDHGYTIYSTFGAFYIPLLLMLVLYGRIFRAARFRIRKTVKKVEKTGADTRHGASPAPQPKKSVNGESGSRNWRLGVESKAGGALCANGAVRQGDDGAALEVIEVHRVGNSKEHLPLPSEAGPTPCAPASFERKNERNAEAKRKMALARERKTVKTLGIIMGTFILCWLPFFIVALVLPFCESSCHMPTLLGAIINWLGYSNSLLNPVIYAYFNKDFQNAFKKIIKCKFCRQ
How it was run: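 CHO cells stably expressing human 5-HT1A receptor, grown in α-DMEM + 10% fetal calf serum, seeded 3 days before assay. Labelled with [3H]adenine (2 μCi/mL) for 2 h, rinsed with PBS/10 mM IBMX, then stimulated 10 min with forskolin (10^-7 M) plus compound at various concentrations, in quadruplicate. TCA extraction; [3H]cAMP separated on Dowex/alumina columns, scintillation counting. EC50 from three independent experiments.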

SMILES | Ki [1] [nM] | logP [2] | Ki [3] [nM] | Ki (D(2) dopamine receptor [4]) [nM] | Ki (D(2) dopamine receptor [5]) [nM] | EC50 [6] [nM]
COc1ccccc1N1CCN(CCNC(=O)c2ccco2)CC1 | 20 | 1.6 | 18 | 73 | 79.4 | –
O=C(NCCN1CCN(c2ccccc2)CC1)c1ccc(F)cc1 | – | – | 4.9 | – | – | –
COc1ccccc1N1CCN(CCNC(C)=O)CC1 | 794 | 0.5 | 800 | 1100 | 1000 | –
COc1ccccc1N1CCN(CC/C=C/c2ccc(F)cc2)CC1 | 2 | 4.7 | 1.8 | 4.1 | 3.98 | –
COc1ccccc1N1CCN(CCCCc2ccc(F)cc2)CC1 | 1 | 4.8 | 1.1 | 3.3 | 3.16 | –
COc1ccccc1N1CCN(CCCOc2ccc(F)cc2)CC1 | 3.16 | 4.1 | 3.4 | 3.3 | 3.16 | –
OC[C@@H]1COc2c(cccc2N2CCNCC2)O1 | – | – | – | > 10000 | – | –
COc1ccccc1N1CCN(CCNC(=O)c2ccccc2)CC1 | 1.26 | 2.2 | 1.3 | 13 | 12.6 | –
COc1ccccc1N1CCN(CCNC(=S)C2CCCCC2)CC1 | 0.316 | 3.7 | 0.32 | 6.4 | 6.31 | –
COc1ccccc1N1CCN(CCNC(=O)c2ccncn2)CC1 | 15.8 | 1.5 | 15 | 250 | 251 | –
COc1ccccc1N1CCN(CCNC(=N)C2CCCCC2)CC1 | 5.01 | 3.4 | 4.5 | 130 | 126 | –
COc1ccccc1N1CCN(CCNC(=O)C2CCCCC2)CC1 | 0.794 | 2.8 | 0.8 | 23 | 12.6 | –
COc1ccccc1N1CCN(CCNC(=O)c2cccnc2)CC1 | 158 | 1.2 | 140 | 570 | 501 | –
COc1ccccc1N1CCN(CCNC(=O)c2ccc[nH]2)CC1 | 15.8 | 1.6 | 16 | 64 | 63.1 | –
O=C(NCCN1CCN(c2cccc3ccoc23)CC1)c1ccc(F)cc1 | – | – | – | 5.3 | – | –
CC1CN(c2cccc3c2OCCO3)CC(C)N1CCNC(=O)c1ccc(F)cc1 (stereo not drawn) | – | – | – | – | – | 0.78
COc1ccccc1N1CCN(CCOCc2ccc(F)cc2)CC1 | 20 | 3.6 | 22 | 10 | 10 | –
COc1ccccc1N1CCN(CCNC(=O)c2cccs2)CC1 | 1.58 | 2 | 1.6 | 17 | 15.8 | –
COc1ccccc1N1CCN(CCNC(=O)c2ccc(F)cc2)CC1 | 1 | 2.5 | 1 | – | – | –
c1cc(N2CCNCC2)c2occc2c1 | – | – | – | 780 | – | –
O=C(NCCN1CCN(c2cccc3c2OCCO3)CC1)c1ccc(F)cc1 | – | – | – | 14 | – | 0.9
O=C(NCCN1CCN(c2cccc3c2OCC(CO)O3)CC1)c1ccc(F)cc1 (single isomer, unassigned) [FLESINOXAN] | – | – | 1.7 | 140 | – | –
COc1ccccc1N1CCN(CCCC(O)c2ccc(F)cc2)CC1 (stereo not drawn) [ANISOPIROL] | 2.51 | 3.4 | 2.5 | 3.4 | 3.16 | –
COc1ccccc1N1CCN(CCCC(=O)c2ccc(F)cc2)CC1 [FLUANISONE] | 1 | 3.6 | 1 | 3.1 | 2.51 | –
c1ccc(N2CCNCC2)cc1 [PHENYLPIPERAZINE] | – | – | – | 6800 | – | –

— ChEMBL document CHEMBL1130285, “5-HT1A-versus D2-receptor selectivity of flesinoxan and analogous N4-substituted N1-arylpiperazines” (J Med Chem, 1997)
